In ChEMBL document CHEMBL1139728, “Design, synthesis, and characterization of new embelin derivatives as potent inhibitors of X-linked inhibitor of apoptosis protein” (Bioorg Med Chem Lett, 2006):

Tests used:
[1] = molecular target: E3 ubiquitin-protein ligase XIAP (Homo sapiens, UniProt P98170); assay: Binding affinity to recombinant XIAP BIR3 by FP assay
Summary of the method: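 Competitive fluorescence-polarization assay on the XIAP BIR3 domain; binding expressed as Ki.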

[2] = test system: MDA-MB-231; assay: Growth inhibition in human MDA-MB-231 cell line; assay type: functional, cell-based
Summary of the method: (§1)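 Human cancer cells (MDA-MB-231 (2LMP) breast line; PC-3 prostate line) exposed to compound for 4 days across a concentration series spanning 0.01–100 μM. Growth read by WST assay; IC50 taken from the dose-response curve.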

[3] = test system: PC-3; assay: Growth inhibition in human PC3 cell line; assay type: functional, cell-based; summary of the method: as §1

Sequence of E3 ubiquitin-protein ligase XIAP (P98170 whole entry, the tested form may be a part): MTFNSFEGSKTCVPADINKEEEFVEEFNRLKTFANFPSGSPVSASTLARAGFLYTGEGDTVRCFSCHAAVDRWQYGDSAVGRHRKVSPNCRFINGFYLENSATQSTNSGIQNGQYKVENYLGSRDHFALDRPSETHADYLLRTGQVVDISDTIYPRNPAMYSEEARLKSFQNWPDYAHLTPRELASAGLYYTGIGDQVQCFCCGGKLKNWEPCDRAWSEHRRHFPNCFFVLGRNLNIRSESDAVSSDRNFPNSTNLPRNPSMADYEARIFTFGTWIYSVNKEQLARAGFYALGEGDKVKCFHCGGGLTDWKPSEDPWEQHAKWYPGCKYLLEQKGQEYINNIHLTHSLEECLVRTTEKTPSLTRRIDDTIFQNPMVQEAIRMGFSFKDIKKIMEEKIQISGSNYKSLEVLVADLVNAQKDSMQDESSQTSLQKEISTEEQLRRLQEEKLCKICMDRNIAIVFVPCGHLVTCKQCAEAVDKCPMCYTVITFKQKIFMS

Compound	Ki [1] [nM]	IC50 [2] [nM]	IC50 [3] [nM]
CCC1=C(O)C(=O)C=C(O)C1=O	10400	–	–
O=C1C=C(O)C(=O)C(CCc2ccccc2)=C1O	710	–	–
CCCCCCCCCCCC1=C(O)C(=O)C=C(O)C1=O [EMBELIN]	400	–	–

The next lines start with the values.

Ki [1] [nM]	IC50 [2] [nM]	IC50 [3] [nM]	Compound
480	–	–	CCCCc1cccc(CCC2=C(O)C(=O)C=C(O)C2=O)c1
–	5000	5500	Cc1cccc(CCc2cccc(CCC3=C(O)C(=O)C=C(O)C3=O)c2)c1
1300	–	–	O=C1C=C(O)C(=O)C(CCCCc2ccccc2)=C1O
